pIC50: −log10 of the molar value. Converted amounts (≈) assume the structure as drawn.
Columns and labels:
[1] = system: MCF7; experiment: Cytotoxicity against human MCF7 cells assessed as growth inhibition after 72 hrs by MTT assay; type: functional, cell-based; conditions: MCF7, 72 h
Procedure, shortened: (§1)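 Cells grown in DMEM with 10% FBS, seeded at 10,000 per well, and treated after 24 h with a concentration series ending at […]; pristimerin as positive control. After 72 h, MTT (5 mg/ml) added for 3 h. Formazan dissolved in DMSO, read at 570 nm. IC50 is the concentration giving 50% growth inhibition; mean ± S.D. of three tests in triplicate.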

[2] = Antioxidant activity assessed as nitric oxide scavenging activity after 2.5 hrs by Griess assay; type: functional
Procedure, shortened: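 Sodium nitroprusside, 10 mM in phosphate saline buffer pH 7.4, added to samples at various concentrations and held 2.5 h at room temperature. Nitrite detected with Griess reagent at 546 nm against a blank. Inhibition (%) = (1 − A1/A0)×100, with A0 the control. Ascorbic acid as standard. Means of triplicates from three independent experiments.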

[3] = system: HeLa; experiment: Cytotoxicity against human HeLa cells assessed as growth inhibition after 72 hrs by MTT assay; type: functional, cell-based; procedure, shortened: as §1
[4] = system: SW982; experiment: Cytotoxicity against human SW982 cells assessed as growth inhibition after 72 hrs by MTT assay; type: functional, cell-based; conditions: SW982, 72 h; procedure, shortened: as §1
[5] = Antioxidant activity in rat erythrocytes assessed as inhibition of phenyl hydrazine-induced haemolysis after 1 hr; type: functional, cell-based; conditions: erythrocyte
Procedure, shortened: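 20% PCV erythrocyte suspension made from rat blood. Samples at various concentrations combined with 0.5 mM phenyl hydrazine and erythrocyte suspension in phosphate buffered saline (3 ml total). Incubated 37 °C for 1 h, centrifuged 1000 g for 10 min, supernatant absorbance at 540 nm. α-Tocopherol as positive control.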

[6] = system: Radical scavenging activity; experiment: Antioxidant activity assessed as DPPH free radical scavenging activity after 15 mins by spectrophotometric analysis; type: functional
Procedure, shortened: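 Test samples at several concentrations mixed with stock DPPH (final concentration not stated), made up to 3 ml in methanol, incubated 15 min. Absorbance at 517 nm read against a sample-free blank. Ascorbic acid at various concentrations as standard. Values are means of triplicates from three independent experiments.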

Row | Structure (SMILES) | IC50 [2] [µg/mL] | IC50 [6] [µg/mL] | pIC50 [1] | pIC50 [3] | pIC50 [4] | IC50 [5] [µg/mL]
1 | COc1cc(OC)c(OC)cc1/C=C/C(=O)c1ccc(O)cc1O | 2.763 (≈ 8.36 µM) | 4.368 (≈ 13.2 µM) | 4.47 | 4.42 | 4.49 | 2.373 (≈ 7.18 µM)
2 | COc1cc(OC)c(OC)cc1/C=C/C(=O)c1cc(O)ccc1O | 2.444 (≈ 7.4 µM) | 2.653 (≈ 8.03 µM) | < 3.82 | < 3.82 | < 3.82 | 2.103 (≈ 6.37 µM)
3 | COc1cc(OC)c(C(=O)/C=C/c2cc(OC)c(OC)cc2OC)c(OC)c1 | 1.977 (≈ 5.09 µM) | 5.023 (≈ 12.9 µM) | 4.29 | 3.97 | 4.02 | 2.134 (≈ 5.49 µM)
4 | COc1cc(OC)c(OC)cc1/C=C/C(=O)c1cc(OCc2ccccc2)cc(OCc2ccccc2)c1 | 2.092 (≈ 4.1 µM) | 5.002 (≈ 9.8 µM) | 4.63 | 4.57 | 4.16 | 2.167 (≈ 4.24 µM)
5 | COc1cc(OC)c(OC)cc1/C=C/C(=O)c1cc(OC(C)=O)ccc1OC(C)=O | 2.37 (≈ 5.72 µM) | 4.65 (≈ 11.2 µM) | 4.20 | 4.24 | 4.11 | 2.327 (≈ 5.62 µM)
6 | COc1cc(OC)c(-c2cc(=O)c3ccc(O)cc3o2)cc1OC | 2.273 (≈ 6.92 µM) | 4.808 (≈ 14.6 µM) | < 3.82 | < 3.82 | < 3.82 | 2.147 (≈ 6.54 µM)
7 | COc1cc(OC)c(-c2cc(=O)c3cc(O)ccc3o2)cc1OC | 2.142 (≈ 6.52 µM) | 4.487 (≈ 13.7 µM) | < 3.82 | < 3.82 | < 3.82 | 2.141 (≈ 6.52 µM)
8 | COc1cc(OC)c(-c2cc(=O)c3cc(Cl)ccc3o2)cc1OC | 2.145 (≈ 6.19 µM) | 4.973 (≈ 14.3 µM) | < 3.82 | < 3.82 | < 3.82 | 2.125 (≈ 6.13 µM)
9 | COc1cc(OC)c(-c2oc3ccc(Cl)cc3c(=O)c2O)cc1OC | 2.106 (≈ 5.81 µM) | 4.68 (≈ 12.9 µM) | < 3.82 | < 3.82 | < 3.82 | 2.144 (≈ 5.91 µM)
10 | COc1cc(OC)c(-c2oc3ccc(O)cc3c(=O)c2O)cc1OC | 2.33 (≈ 6.77 µM) | 4.496 (≈ 13.1 µM) | < 3.82 | < 3.82 | < 3.82 | 2.154 (≈ 6.26 µM)
11 | COc1cc(OC)c(C2CC(=O)c3cc(O)ccc3O2)cc1OC (centres undefined) | 2.434 (≈ 7.37 µM) | 4.566 (≈ 13.8 µM) | < 3.82 | < 3.82 | < 3.82 | 2.14 (≈ 6.48 µM)
12 | COc1cc(OC)c(OC)cc1/C=C/C(=O)c1ccc(Cl)c([N+](=O)[O-])c1 | 1.99 (≈ 5.27 µM) | 4.472 (≈ 11.8 µM) | 4.79 | 4.78 | 4.69 | 2.151 (≈ 5.69 µM)
13 | COc1cc(OC)c(OC)cc1/C=C/C(=O)c1cc(Cl)ccc1O | 2.32 (≈ 6.65 µM) | 5.073 (≈ 14.5 µM) | < 3.82 | < 3.82 | < 3.82 | 2.233 (≈ 6.4 µM)
14 | COc1cc(OC)c(OC)cc1/C=C/C(=O)c1cccc(C(F)(F)F)c1 | 2.085 (≈ 5.69 µM) | 5.153 (≈ 14.1 µM) | < 3.82 | < 3.82 | < 3.82 | 2.302 (≈ 6.28 µM)
15 | Cc1c(C)c2c(c(C)c1O)CC[C@@](C)(CCC[C@H](C)CCC[C@H](C)CCCC(C)C)O2 [ALPHA-TOCOPHEROL] | – | – | – | – | – | 3.658 (≈ 8.49 µM)
16 | O=C1O[C@H]([C@@H](O)CO)C(O)=C1O [ASCORBIC ACID] | 2.632 (≈ 14.9 µM) | 3.039 (≈ 17.3 µM) | – | – | – | –
17 | CC=Cc1cc(OC)c(OC)cc1OC [CIS-ASARONE] | – | – | 3.89 | 3.90 | < 3.82 | –
18 | COC(=O)[C@]1(C)CC[C@]2(C)CC[C@]3(C)C4=CC=C5C(=CC(=O)C(O)=C5C)[C@]4(C)CC[C@@]3(C)[C@@H]2C1 [PRISTIMERIN] | – | – | 6.06 | 5.47 | 5.89 | –

Now from value to molecule, other results behind:

Row | IC50 [2] [µg/mL] | IC50 [6] [µg/mL] | Structure (SMILES) | pIC50 [1] | pIC50 [3] | pIC50 [4] | IC50 [5] [µg/mL]
19 | 2.014 (≈ 6.05 µM) | 4.593 (≈ 13.8 µM) | COc1cc(OC)c(OC)cc1/C=C/C(=O)c1ccc(Cl)cc1 | 4.53 | 4.44 | 4.23 | 2.298 (≈ 6.91 µM)
20 | 2.07 (≈ 6.3 µM) | 4.394 (≈ 13.4 µM) | COc1ccc(C(=O)/C=C/c2cc(OC)c(OC)cc2OC)cc1 | 4.47 | 4.42 | 4.22 | 2.178 (≈ 6.63 µM)
21 | 1.982 (≈ 5.77 µM) | 4.754 (≈ 13.8 µM) | COc1cc(OC)c(OC)cc1/C=C/C(=O)c1ccc([N+](=O)[O-])cc1 | < 3.82 | < 3.82 | < 3.82 | 2.337 (≈ 6.81 µM)
22 | 2.224 (≈ 5.9 µM) | 4.318 (≈ 11.4 µM) | COc1cc(OC)c(OC)cc1/C=C/C(=O)c1ccc(Br)cc1 | 4.74 | 4.50 | 4.42 | 2.3 (≈ 6.1 µM)
23 | 2.502 (≈ 7.96 µM) | 4.293 (≈ 13.7 µM) | COc1cc(OC)c(OC)cc1/C=C/C(=O)c1ccc(O)cc1 | 3.74 | – | 3.81 | 2.285 (≈ 7.27 µM)
24 | 2.348 (≈ 6.84 µM) | 4.309 (≈ 12.6 µM) | COc1cc(OC)c(OC)cc1/C=C/C(=O)c1cccc([N+](=O)[O-])c1 | < 3.82 | 3.89 | 3.99 | 2.209 (≈ 6.43 µM)
25 | 2.181 (≈ 6.98 µM) | 4.325 (≈ 13.8 µM) | COc1cc(OC)c(OC)cc1/C=C/C(=O)c1ccc(C)cc1 | 4.48 | 4.38 | 4.09 | 2.236 (≈ 7.16 µM)
26 | 2.012 (≈ 6.74 µM) | 4.506 (≈ 15.1 µM) | COc1cc(OC)c(OC)cc1/C=C/C(=O)c1ccccc1 | < 3.82 | < 3.82 | < 3.82 | 2.225 (≈ 7.46 µM)
27 | 1.963 (≈ 6.21 µM) | 4.71 (≈ 14.9 µM) | COc1cc(OC)c(OC)cc1/C=C/C(=O)c1ccc(F)cc1 | 4.52 | 4.54 | 4.49 | 2.216 (≈ 7.01 µM)
28 | 2.078 (≈ 5.42 µM) | 4.269 (≈ 11.1 µM) | COc1cc(OC)c(OC)cc1/C=C/C(=O)c1ccc(N2CCOCC2)cc1 | < 3.82 | < 3.82 | < 3.82 | 2.121 (≈ 5.53 µM)
29 | 1.972 (≈ 5.41 µM) | 4.757 (≈ 13.1 µM) | COc1cc(OC)c(OC)cc1/C=C/C(=O)c1ccc(-n2ccnc2)cc1 | < 3.82 | < 3.82 | < 3.82 | 2.481 (≈ 6.81 µM)
30 | 2.462 (≈ 7.15 µM) | 4.31 (≈ 12.5 µM) | COc1cc(C(=O)/C=C/c2cc(OC)c(OC)cc2OC)ccc1O | 4.02 | < 3.82 | < 3.82 | 2.163 (≈ 6.28 µM)

Source: ChEMBL document CHEMBL2331230, “Synthesis, anticancer and antioxidant activities of 2,4,5-trimethoxy chalcones and analogues from asaronaldehyde: structure-activity relationship” (Eur J Med Chem, 2013)
